Bioassay records deposited in PubChem by several laboratories.
ERa SRC1 pot – ER-alpha (human) coactivator binding potentiation | P03372 | TR-FRET ERalpha-LBD/SRC-Cy5 coactivator binding, 2 h; 100 = basal binding, no effect | coactivator binding (% of control), % at 25.6 µM | actives 1.3% (n = 86,000) | AID 639; in the data active = activity above about 200%;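 note: binding measured in presence of low estradiol as agonist stimulus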
Smad3 inh – Smad3 (human) transcription factor binding inhibition; P84022; TR-FRET Smad3/Dy647-FoxH1 peptide binding, europium anti-His; inhibition, % at 25 µM; actives 0.29% (n = 88,000);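 active = compounds that reduce the energy-transfer binding signal between the protein and its labelled peptide by more than half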
Target sequence (P84022 whole entry, looked up): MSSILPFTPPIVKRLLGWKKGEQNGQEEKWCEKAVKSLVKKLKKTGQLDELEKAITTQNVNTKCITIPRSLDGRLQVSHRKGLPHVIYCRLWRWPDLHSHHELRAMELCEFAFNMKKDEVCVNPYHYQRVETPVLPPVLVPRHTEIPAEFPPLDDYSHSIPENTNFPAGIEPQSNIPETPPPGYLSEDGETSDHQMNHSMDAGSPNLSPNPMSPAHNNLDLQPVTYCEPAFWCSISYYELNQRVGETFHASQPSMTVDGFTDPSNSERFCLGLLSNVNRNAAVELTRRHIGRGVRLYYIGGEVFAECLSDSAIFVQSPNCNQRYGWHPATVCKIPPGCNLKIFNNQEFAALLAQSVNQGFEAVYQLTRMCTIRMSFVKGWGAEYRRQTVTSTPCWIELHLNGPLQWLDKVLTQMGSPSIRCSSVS
FAK blocker – FAK (human) kinase inhibition | Q05397 | biochemical FAK kinase activity assay | inhibition, %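 (tested at 7 µM)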 | actives 0.84% (n = 97,000); in the data active = inhibition above about 19%
ERb SRC1 inh – ER-beta (human) coactivator binding inhibition; actives 1.3% (n = 86,000); AID 633; Q92731; inhibition, % at 25.6 µM; TR-FRET ER-beta LBD / SRC1-Cy5 peptide binding; receptor agonist-loaded with 1 µM estradiol;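 active = compounds whose percent inhibition of the receptor-coactivator binding signal exceeds about 50% in the single-dose screen, limit read from the data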
ERa SRC1 inh – ER-alpha (human) coactivator binding inhibition | P03372 | TR-FRET ER-alpha LBD / SRC-1 peptide, estradiol-bound | inhibition, % at 25.6 µM | actives 1.7% (n = 86,000) | AID 629; in the data active = inhibition above about 50%
Rev-RRE block – HIV Rev-RRE protein-RNA interaction inhibition; inhibition, % at 8 µM; Rev peptide-RRE RNA binding, FRET; actives 0.79% (n = 97,000); P05866; AID 704;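 active = inhibition above the screen-wide mean plus 3 SD, cut at about 35% in these data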
Target sequence (P05866 whole entry, looked up): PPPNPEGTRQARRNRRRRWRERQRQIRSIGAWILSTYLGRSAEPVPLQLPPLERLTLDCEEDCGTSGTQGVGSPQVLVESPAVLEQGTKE
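assay system = Cy5-tagged RRE RNA duplex with fluorescein-tagged Rev peptide | incubation = 5 + 15 min at 25 °C | also added = labelled Rev peptide | measure = % inhibition of FRET ratio versus controls | benchmarks = DMSO wells as 0% and neomycin B wells as 100% inhibition | measured by = FRET fluorescence readout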
A number is an active result; - = inactive; . = no result shown; [ ] = another dose, or the depositor's remark. In the library only some 4% were active in any assay of this set; here they are far more common.

SMILES	ERa SRC1 pot	Smad3 inh	FAK blocker	ERb SRC1 inh	ERa SRC1 inh	Rev-RRE block
CC(=O)O[C@H]1CC[C@@]2(C)C(=CC[C@H]3[C@H]2CC[C@]2(C)[C@@H]4[C@@H](C)[C@]5(CC[C@H](C)CN5)O[C@@H]4C[C@@H]32)C1	.	-	.	.	.	.
CC1CCc2nc(NC(=O)CN3CCN(Cc4ccc5c(c4)OCO5)CC3)sc2C1 (stereo not given)	-	-	-	-	-	-
OC(c1cccs1)(c1cccs1)C1C[N+]2(CF)CCC1CC2 (stereo not given)	.	.	-	.	.	-
CCCn1c(=O)c2ccccc2n2c(SCN3C(=O)c4ccccc4C3=O)nnc12	-	-	.	96[fluorescence artefact?]	-	.
Nn1c(COc2ccccc2)nnc1SCC(=O)O	252[fluorescence artefact?]	-	-	-	-	-
CC(C)C[C@H](N)C(=O)O	.	-	.	.	.	.
CC1CCCCN1C(=O)Cn1nnc(-c2cccnc2)n1 (stereo not given)	-	-	-	-	-	37.8
CCc1ccc2nc(Nc3nc(COC)cc(=O)[nH]3)nc(C)c2c1	.	.	-	.	.	-
CCn1c2ccccc2c2nnc(SCC(N)=O)nc21	-	-	-	-	-	-
O=C1CNCCCN2CCN(CCCNCC(=O)Nc3ccc(cc3)S(=O)(=O)c3ccc(cc3)NC(=O)CNCCCN3CCN(CCCNCC(=O)Nc4ccc(cc4)S(=O)(=O)c4ccc(cc4)N1)CC3)CC2	.	-	.	.	.	.
CC(=O)[C@]1(O)CC[C@@H]2[C@H]3C[C@@H](C)C4=CC(=O)CC[C@@]4(C)[C@@H]3[C@@H](O)C[C@]21C	.	-	.	.	.	.
CC(C)(C)CC(C)(C)c1ccc(O)c(C[N+](C)(C)[O-])c1	.	-	.	.	.	.
CC(C)(C)c1ccc(O)c(CN(Cc2cc(C(C)(C)C)ccc2O)C2CCCCC2)c1	.	-	.	.	.	.
N#CC1=C(N)Oc2c(ccc3ccccc23)C1c1cccs1 (stereo not given)	-	-	-	-	-	-
O=c1c2cc(N3CCOCC3)ccc2[nH]c(=S)n1CCCN1CCCCCC1	-	-	.	-	75[fluorescence artefact?]	.
NCCNc1ncnc2ccc(Cl)cc12	.	-	.	.	.	.
Cc1ccc(Nc2cc(=O)oc3ccccc23)c(C)c1	.	.	-	.	.	-
Cc1nc2ccc(-c3nc4cc(N)ccc4o3)cc2[nH]1	-	-	-	-	-	-
Cn1c2ccccc2c2nnc(SCc3ccc4nonc4c3)nc21	-	-	-	-	55[fluorescence artefact?]	-
CCn1c2ccccc2c2nnc(SCc3ccccc3)nc21	-	-	.	-	56[fluorescence artefact?]	.
c1ccc(-c2ccc(C3=Nn4c(Cn5nnc6ccccc65)nnc4SC3)cc2)cc1	.	.	-	.	.	-
NC(=O)C1CCN(c2nc(-c3ccccc3)nc3ccccc23)CC1	-	-	-	-	-	-
Cn1c2ccccc2c2cc(C(=O)OCC(=O)N3CC(=O)Nc4ccccc43)sc21	670.2[fluorescence artefact?]	-	-	-	-	-
CC1=CCC(C(=O)O)(C(=O)N/N=C/c2cccs2)C(c2ccc([N+](=O)[O-])cc2)C1 (stereo not given)	-	-	-	-	-	-
CCC(=C(c1ccc(OC)cc1)c1ccc(OC)cc1)c1cn(CC(O)CN2CCN(C)CC2)c2ccccc12 (stereo not given)	-	-	-	-	70[fluorescence artefact?]	-
SMILES	ERa SRC1 pot	Smad3 inh	FAK blocker	ERb SRC1 inh	ERa SRC1 inh	Rev-RRE block
Cc1cccc(C)c1NC(=O)Cn1cnc2c(=O)n(C)c(=O)n(C)c21	-	-	-	-	-	-
COC(=O)c1c(NC(=O)c2nc3ccccc3s2)sc2c1CCN(C(C)=O)C2	-	-	-	-	-	-
CCOC(=O)c1c(OCC)[nH]c2c1cc(O)c1ccccc12	-	-	-	99[fluorescence artefact?]	97[fluorescence artefact?]	-
O=C(O)c1cc2nc(-c3ccc(F)cc3)cc(C(F)(F)F)n2n1	-	-	-	-	-	-
CCOC(=O)Nc1ccc(OC)cc1S(=O)(=O)N1CCCCC1	-	-	-	74[fluorescence artefact?]	74[fluorescence artefact?]	-
c1ccc(-c2cn3nc(-c4ccccc4)c(-c4ccccc4)nc3n2)cc1	.	.	-	.	.	98[fluorescence artefact?]
CN(C)c1ccc(/C=C/c2nc3ccccc3s2)cc1	.	.	-	.	.	106[fluorescence artefact?]
CCn1c2ccccc2c2cc(NC(=O)CSc3nnc(-c4ccc(OC)cc4)n3N)ccc21	-	-	-	-	67.6	-
CCC(C)Sc1nc2c(cnn2-c2ccc(C)cc2)c(=O)[nH]1 (stereo not given)	526.0[fluorescence artefact?]	-	-	-	-	-
Cn1nc(CC(=O)Nc2ccc3c(c2)CCC3)c2ccccc2c1=O	-	-	.	-	-	.
CC(C)(C)C(=O)[C@@H]1[C@@H]2C(=O)N(c3ccc4c(c3)OCCO4)C(=O)[C@@H]2C2c3ccccc3C=CN21 (stereo not given in full)	-	-	-	-	-	-
CCOc1ccc(C(=O)Nc2ccc(NC(=O)c3ccco3)c(Cl)c2)cc1Cl	715[fluorescence artefact?]	-	-	-	-	-
Nc1ncnc2c1ncn2[C@H]1O[C@@H](C(=O)OCCO)[C@H](O)[C@H]1O	.	-	.	.	.	.
Cc1cc(S(=O)(=O)Nc2ccc(C(=O)N3CCN(C(=O)c4ccco4)CC3)cc2)ccc1F	.	.	-	.	.	-
O=C(O)c1cc(=O)[nH]c(=S)[nH]1	.	-	.	.	.	.
Cc1ccc(CNc2ccc3c(c2)OCO3)cc1	-	-	-	-	-	75
COc1ccc(-c2nc3ccccc3o2)cc1NC(=O)c1ccc(Br)o1	257[fluorescence artefact?]	-	-	-	-	-
CN=Cc1sc2ccccc2c1O	-	-	-	-	-	-
COc1nc(Nc2nc3ccccc3c(=O)[nH]2)nc2ccc(C)cc12	-	-	.	53[fluorescence artefact?]	74[fluorescence artefact?]	.
COc1ccccc1CNC(=O)c1c(O)c2cc(OC)c(OC)cc2[nH]c1=O	-	-	-	-	57[fluorescence artefact?]	-
Clc1ccc(CSCc2ccc(Cl)cc2Cl)c(Cl)c1	.	-	.	.	.	.
Cc1cc2ccccc2n1CCNC(=O)c1ccc(S(=O)(=O)N2CCOCC2)cc1	-	-	.	-	70[fluorescence artefact?]	.
COc1ccc(C=Nc2cccc3c(=O)[nH][nH]c(=O)c23)c2ccccc12	-	-	-	-	-	-
CN(C)CCCNC(CC(=O)Nc1ccc(Cl)cc1)C(=O)O (stereo not given)	-	-	.	-	-	.
Cn1ccnc1SCC(=O)Nc1ccc2nc(SCC(=O)NC3CC3)sc2c1	-	-	-	-	53.1	-
SMILES	ERa SRC1 pot	Smad3 inh	FAK blocker	ERb SRC1 inh	ERa SRC1 inh	Rev-RRE block
CC(=O)c1c(COC(=O)c2ccco2)nc2ccccc2[n+]1[O-]	-	-	.	61	64	.
O=C(O)CN(CC(=O)O)c1ccccc1	.	-	.	.	.	.
O=S1(=O)CCN(c2ccccc2CC(c2c[nH]c3ccccc23)c2c[nH]c3ccccc23)CC1	.	88	.	.	.	.
Cn1cccc1/C=C1\CC(C(C)(C)C)C/C(=C\c2cccn2C)C1=O (stereo not given)	-	-	-	-	-	125[fluorescence artefact?]
C=CCOC(=O)c1sc(N2C(=O)c3oc4ccccc4c(=O)c3C2c2ccco2)nc1C (stereo not given)	-	-	.	61	54	.
Cn1c(=O)c2[nH]c(CS(=O)(=O)Cc3nc4c([nH]3)c(=O)n(C)c(=O)n4C)nc2n(C)c1=O	.	-	.	.	.	.
O=C(O)C1Nc2c(O)cccc2C2C=CCC12 (stereo not given)	-	-	.	99.1[fluorescence artefact?]	98.7[fluorescence artefact?]	.
N[C@H](C(=O)O)[C@H](N)C(=O)O	.	-	.	.	.	.
O=C(O)[C@H]1CCCC[C@@H]1c1c2ccc(=O)c(O)c-2oc2c(O)c(O)ccc12	.	101	.	.	.	.
CCCCc1nc(SCC(=O)Nc2cc(C)on2)n[nH]1	-	-	-	98.3[fluorescence artefact?]	-	-
CC1N(C)c2cccc3cccc(c23)N1C	-	-	-	83[fluorescence artefact?]	51[fluorescence artefact?]	-
